According to ChEMBL document CHEMBL4304743, “Discovery of ( E)- N1-(3-Fluorophenyl)- N3-(3-(2-(pyridin-2-yl)vinyl)-1 H-indazol-6-yl)malonamide (CHMFL-KIT-033) as a Novel c-KIT T670I Mutant Selective Kinase Inhibitor for Gastrointestinal Stromal Tumors (GISTs)” (J Med Chem, 2019):
The source made the active and inactive calls. No cut-off for these calls is given here.

Legend:
[1] = system: Mast/stem cell growth factor receptor Kit (Homo sapiens), P10721 [T670I]; assay: Inhibition of TEL fused c-KIT T670I mutant (unknown origin) transfected in mouse BAF3 cells assessed as growth inhibition after 72 hrs by CCK8 assay; format: cell-based
Mast/stem cell growth factor receptor Kit (Homo sapiens), P10721 [T670I], sequence (P10721 whole entry T670I, the tested form may be a part): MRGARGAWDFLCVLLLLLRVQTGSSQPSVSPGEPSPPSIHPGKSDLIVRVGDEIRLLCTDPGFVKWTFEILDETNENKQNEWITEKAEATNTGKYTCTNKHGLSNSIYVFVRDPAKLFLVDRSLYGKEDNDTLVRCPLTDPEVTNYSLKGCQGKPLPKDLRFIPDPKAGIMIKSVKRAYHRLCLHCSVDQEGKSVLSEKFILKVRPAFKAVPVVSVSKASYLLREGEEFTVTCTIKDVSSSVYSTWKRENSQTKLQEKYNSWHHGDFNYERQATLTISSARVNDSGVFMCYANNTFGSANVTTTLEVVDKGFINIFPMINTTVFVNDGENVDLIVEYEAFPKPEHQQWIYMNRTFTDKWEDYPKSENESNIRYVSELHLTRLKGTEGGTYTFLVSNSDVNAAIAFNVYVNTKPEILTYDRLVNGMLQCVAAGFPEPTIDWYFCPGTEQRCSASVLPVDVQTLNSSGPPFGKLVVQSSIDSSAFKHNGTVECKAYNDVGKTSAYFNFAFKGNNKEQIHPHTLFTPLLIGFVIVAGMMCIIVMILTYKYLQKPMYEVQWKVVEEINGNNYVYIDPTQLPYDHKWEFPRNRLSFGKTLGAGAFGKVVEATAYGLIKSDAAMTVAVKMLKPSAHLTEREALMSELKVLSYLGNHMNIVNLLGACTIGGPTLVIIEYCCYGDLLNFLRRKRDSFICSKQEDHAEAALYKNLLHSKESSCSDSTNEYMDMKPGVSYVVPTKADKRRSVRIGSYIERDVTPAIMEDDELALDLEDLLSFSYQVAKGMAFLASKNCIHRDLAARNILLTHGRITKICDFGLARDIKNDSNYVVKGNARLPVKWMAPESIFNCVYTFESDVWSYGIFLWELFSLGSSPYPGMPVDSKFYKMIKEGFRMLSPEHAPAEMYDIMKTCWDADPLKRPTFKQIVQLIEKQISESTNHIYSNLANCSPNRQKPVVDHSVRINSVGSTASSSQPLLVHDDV
Summary of the method: (§1)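 Tel-c-KIT-transformed BaF3 lines (IL-3 independent) kept in RPMI 1640 with 10% FBS, 2% L-glutamine and pen/strep. Cells at 1.5 to 5 × 10^4 cells/mL mixed with graded compound and incubated 72 h at 37 °C, 5% CO2. Viability by CCK-8 absorbance at 450 nm, normalized to DMSO. GI50 from dose–response fit.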

[2] = system: Mast/stem cell growth factor receptor Kit (Homo sapiens), P10721 [V559D]; assay: Inhibition of TEL fused c-KIT V559D mutant (unknown origin) transfected in mouse BAF3 cells assessed as growth inhibition after 72 hrs by CCK8 assay; format: cell-based; summary of the method: as §1
Mast/stem cell growth factor receptor Kit (Homo sapiens), P10721 [V559D], sequence (P10721 whole entry V559D, the tested form may be a part): as the sequence (P10721 whole entry T670I, the tested form may be a part) above, with V559D, I670T counted along it

[3] = system: Mast/stem cell growth factor receptor Kit (Homo sapiens), P10721 [V559G]; assay: Inhibition of TEL fused c-KIT V559G mutant (unknown origin) transfected in mouse BAF3 cells assessed as growth inhibition after 72 hrs by CCK8 assay; format: cell-based; summary of the method: as §1
Mast/stem cell growth factor receptor Kit (Homo sapiens), P10721 [V559G], sequence (P10721 whole entry V559G, the tested form may be a part): as the sequence (P10721 whole entry T670I, the tested form may be a part) above, with V559G, I670T counted along it

[4] = target: Mast/stem cell growth factor receptor Kit (Homo sapiens, UniProt P10721, T670I); assay: Inhibition of His-tagged c-KIT T670I mutant (544 to 935 residues) (unknown origin) expressed in baculovirus infected sf9 cells pre-incubated for 60 mins followed by ATP addition and measured after 1 hr by Z-LYTE assay
Mast/stem cell growth factor receptor Kit, sequence (P10721 26-976 T670I limits assumed): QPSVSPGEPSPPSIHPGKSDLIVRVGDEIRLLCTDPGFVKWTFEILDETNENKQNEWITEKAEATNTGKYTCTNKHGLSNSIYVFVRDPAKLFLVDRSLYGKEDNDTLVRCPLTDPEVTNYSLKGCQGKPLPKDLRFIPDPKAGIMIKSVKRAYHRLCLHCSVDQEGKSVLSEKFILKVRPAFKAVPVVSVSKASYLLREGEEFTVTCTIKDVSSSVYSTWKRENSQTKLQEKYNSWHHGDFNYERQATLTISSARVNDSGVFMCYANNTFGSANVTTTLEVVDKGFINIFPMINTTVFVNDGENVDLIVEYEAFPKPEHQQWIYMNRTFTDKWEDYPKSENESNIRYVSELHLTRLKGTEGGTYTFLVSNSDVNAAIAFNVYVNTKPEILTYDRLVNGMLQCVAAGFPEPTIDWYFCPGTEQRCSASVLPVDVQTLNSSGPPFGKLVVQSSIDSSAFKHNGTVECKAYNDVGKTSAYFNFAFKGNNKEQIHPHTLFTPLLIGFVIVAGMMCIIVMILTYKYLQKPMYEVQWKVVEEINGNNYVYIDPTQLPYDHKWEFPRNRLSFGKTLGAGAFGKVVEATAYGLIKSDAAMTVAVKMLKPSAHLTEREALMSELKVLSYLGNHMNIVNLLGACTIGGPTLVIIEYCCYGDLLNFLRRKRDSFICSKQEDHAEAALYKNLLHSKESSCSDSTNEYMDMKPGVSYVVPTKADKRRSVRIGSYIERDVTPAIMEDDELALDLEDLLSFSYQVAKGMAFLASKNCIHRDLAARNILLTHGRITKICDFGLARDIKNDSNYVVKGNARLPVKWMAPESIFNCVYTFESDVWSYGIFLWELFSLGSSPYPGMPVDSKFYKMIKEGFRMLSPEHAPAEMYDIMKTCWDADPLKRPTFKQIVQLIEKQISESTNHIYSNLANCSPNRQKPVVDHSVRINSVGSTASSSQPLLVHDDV

[5] = target: Macrophage colony-stimulating factor 1 receptor (Homo sapiens, UniProt P07333); assay: Binding affinity to wild-type human partial length CSF1R (I564 to S939 residues) expressed in bacterial expression system assessed as enzyme remaining activity at 1 uM by Kinomescan assay relative to control
Macrophage colony-stimulating factor 1 receptor, sequence (P07333 whole entry, the tested form may be a part): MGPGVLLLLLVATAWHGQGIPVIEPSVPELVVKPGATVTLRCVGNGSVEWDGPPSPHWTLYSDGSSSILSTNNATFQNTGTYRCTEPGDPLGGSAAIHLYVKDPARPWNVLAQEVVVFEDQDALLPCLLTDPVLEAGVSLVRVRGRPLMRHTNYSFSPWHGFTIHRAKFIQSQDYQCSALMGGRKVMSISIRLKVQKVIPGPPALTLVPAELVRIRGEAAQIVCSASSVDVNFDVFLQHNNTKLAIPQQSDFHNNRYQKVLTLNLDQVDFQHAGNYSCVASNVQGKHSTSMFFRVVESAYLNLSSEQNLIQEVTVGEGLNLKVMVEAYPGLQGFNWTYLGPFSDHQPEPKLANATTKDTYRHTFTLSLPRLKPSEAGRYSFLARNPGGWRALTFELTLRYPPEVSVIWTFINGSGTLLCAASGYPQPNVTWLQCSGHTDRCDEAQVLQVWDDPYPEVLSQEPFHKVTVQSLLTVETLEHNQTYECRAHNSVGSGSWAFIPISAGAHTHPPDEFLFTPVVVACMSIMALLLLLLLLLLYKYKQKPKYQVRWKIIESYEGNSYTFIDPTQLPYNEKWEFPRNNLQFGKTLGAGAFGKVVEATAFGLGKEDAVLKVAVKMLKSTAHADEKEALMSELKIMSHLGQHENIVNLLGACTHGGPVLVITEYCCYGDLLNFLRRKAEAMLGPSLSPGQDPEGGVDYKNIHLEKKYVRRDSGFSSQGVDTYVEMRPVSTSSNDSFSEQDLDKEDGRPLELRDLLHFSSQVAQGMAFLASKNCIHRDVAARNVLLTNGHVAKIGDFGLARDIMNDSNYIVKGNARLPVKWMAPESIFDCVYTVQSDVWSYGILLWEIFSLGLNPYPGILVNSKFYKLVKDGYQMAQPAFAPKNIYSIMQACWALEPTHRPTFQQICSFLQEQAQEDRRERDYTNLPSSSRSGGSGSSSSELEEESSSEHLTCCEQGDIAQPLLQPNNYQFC
Summary of the method: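 KINOMEscan competition binding panel of 468 kinases and mutants, compound at 1 μM; binding reported as percent of control.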

[6] = target: Serine/threonine-protein kinase PAK 2 (Homo sapiens, UniProt Q13177); assay: Inhibition of wild-type human partial length PAK2 (P151 to R525 residues) expressed in bacterial expression system after 1 hr by Z-LYTE assay
Serine/threonine-protein kinase PAK 2, sequence (Q13177 whole entry, the tested form may be a part): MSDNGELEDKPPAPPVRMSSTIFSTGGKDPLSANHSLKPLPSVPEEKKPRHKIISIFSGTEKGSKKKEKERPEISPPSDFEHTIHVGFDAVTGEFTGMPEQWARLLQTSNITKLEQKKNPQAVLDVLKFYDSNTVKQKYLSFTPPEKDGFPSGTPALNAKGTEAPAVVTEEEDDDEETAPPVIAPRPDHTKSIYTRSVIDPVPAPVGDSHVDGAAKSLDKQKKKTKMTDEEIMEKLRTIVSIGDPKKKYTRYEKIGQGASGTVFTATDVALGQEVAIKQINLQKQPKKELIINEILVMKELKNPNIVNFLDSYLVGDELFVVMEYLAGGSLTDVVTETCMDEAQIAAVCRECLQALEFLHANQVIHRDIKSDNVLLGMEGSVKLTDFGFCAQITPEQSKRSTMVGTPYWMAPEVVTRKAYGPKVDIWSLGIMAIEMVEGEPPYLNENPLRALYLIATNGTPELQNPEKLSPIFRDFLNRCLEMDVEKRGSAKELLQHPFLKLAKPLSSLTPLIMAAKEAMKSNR

[7] = target: Serine/threonine-protein kinase pim-3 (Homo sapiens, UniProt Q86V86); assay: Inhibition of wild-type human partial length PIM3 (G16 to A317 residues) expressed in bacterial expression system after 1 hr by Z-LYTE assay
[8] = system: Mast/stem cell growth factor receptor Kit (Homo sapiens), P10721 [UNDEFINED MUTATION]; assay: Inhibition of c-KIT 560 to 578 deletion/T670I double mutant in human GIST5R cells assessed as reduction in c-KIT autophosphorylation at Y703 residue at 0.1 uM to 3 uM after 1 hr by Western blot analysis; format: cell-based
Mast/stem cell growth factor receptor Kit (Homo sapiens), P10721 [UNDEFINED MUTATION], sequence (P10721 whole entry, looked up, stated change not applied): as the sequence (P10721 whole entry T670I, the tested form may be a part) above, with I670T counted along it
Summary of the method: (§2)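 Serial compound dilutions applied for 1 h to GIST-T1, GIST-T1-T670I (CRISPR/Cas9 T670I knock-in, clone confirmed by Sanger sequencing) or GIST-5R cells in DMEM with 10% FBS. Cells then lysed and phospho-proteins detected by standard Western blotting.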

[9] = system: Mast/stem cell growth factor receptor Kit (Homo sapiens), P10721 [UNDEFINED MUTATION]; assay: Inhibition of c-KIT 560 to 578 deletion/T670I double mutant in human GIST5R cells assessed as reduction in ERK phosphorylation at T202/Y204 residue at 0.1 uM to 3 uM after 1 hr by Western blot analysis; format: cell-based; summary of the method: as §2
[10] = system: Mast/stem cell growth factor receptor Kit (Homo sapiens), P10721 [UNDEFINED MUTATION]; assay: Inhibition of c-KIT 560 to 578 deletion/T670I double mutant in human GISTT1 cells assessed as reduction in S6 phosphorylation at S235/S236 residue at 0.1 uM to 3 uM after 1 hr by Western blot analysis; format: cell-based; summary of the method: as §2
[11] = system: Mast/stem cell growth factor receptor Kit (Homo sapiens), P10721 [UNDEFINED MUTATION]; assay: Inhibition of c-KIT 560 to 578 deletion mutant in human GISTT1 cells assessed as reduction in STAT3 phosphorylation at 0.1 uM to 3 uM after 1 hr by Western blot analysis; format: cell-based; summary of the method: as §2
[12] = system: Mast/stem cell growth factor receptor Kit (Homo sapiens), P10721 [UNDEFINED MUTATION]; assay: Inhibition of c-KIT 560 to 578 deletion/T670I double mutant in human GIST5R cells assessed as reduction in STAT3 phosphorylation after 1 hr by Western blot analysis; format: cell-based; summary of the method: as §2
GISTT1 [13] = assay: Induction of apoptosis in human GISTT1 cells harboring c-KIT 560 to 578 deletion mutant assessed as increase in cleaved PARP level after 24 hrs by Western blot analysis; format: functional, cell-based
Summary of the method: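 GIST cells grown in DMEM with 10% FBS, treated 24 h with serially diluted compound; apoptosis read by Western blot for PARP, with GAPDH as loading control.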

GISTT1 [14] = assay: Induction of apoptosis in human GISTT1 cells harboring c-KIT 560 to 578 deletion mutant assessed as increase in cleaved caspase level after 24 hrs by Western blot analysis; format: functional, cell-based
Homo sapiens = species: Homo sapiens; assay: Induction of apoptosis in human GIST5R cells harboring c-KIT 560 to 578 deletion/T670I double mutant assessed as increase in cleaved caspase level after 24 hrs by Western blot analysis; format: functional, cell-based
GISTT1 [15] = assay: Induction of cell cycle arrest in human GISTT1 cells harboring 560 to 578 deletion/T670I double mutant after 24 hrs; format: functional, cell-based
GISTT1 [16] = assay: Induction of cell cycle arrest in human GISTT1 cells harboring c-KIT 560 to 578 deletion mutant after 24 hrs; format: functional, cell-based
[17] = Half-life in Sprague-Dawley rat at 1 mg/kg, iv measured after 2 to 720 mins by LC-tandem mass spectrometry analysis; format: ADME, organism-based; conditions: in vivo
Summary of the method: (§3)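 Male Sprague-Dawley rats (190-210 g), fasted 12 h, randomized into two groups: 1 mg/kg i.v. or 10 mg/kg p.o., both formulated in 10% DMSO/90% of 5% glucose water. Blood sampled at 2-720 min (i.v.) or 5-720 min (p.o.). Plasma protein-precipitated with methanol, caffeine internal standard, LC-MS/MS. Noncompartmental analysis; triplicate, ±SD.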

[18] = Apparent volume of distribution in Sprague-Dawley rat at 1 mg/kg, iv measured after 2 to 720 mins by LC-tandem mass spectrometry analysis; format: ADME, organism-based; conditions: in vivo, read-out: Vz; summary of the method: as §3
[19] = Apparent clearance in Sprague-Dawley rat at 1 mg/kg, iv measured after 2 to 720 mins by LC-tandem mass spectrometry analysis; format: ADME, organism-based; conditions: in vivo, read-out: CL(app) (converted); summary of the method: as §3
[20] = AUC (0 to t) in Sprague-Dawley rat at 10 mg/kg, po measured after 5 to 720 mins by LC-tandem mass spectrometry analysis; format: ADME, organism-based; conditions: in vivo; summary of the method: as §3
[21] = Apparent clearance in Sprague-Dawley rat at 10 mg/kg, po measured after 5 to 720 mins by LC-tandem mass spectrometry analysis; format: ADME, organism-based; conditions: in vivo, read-out: CL(app) (converted); summary of the method: as §3
[22] = Cmax in Sprague-Dawley rat at 10 mg/kg, po measured after 5 to 720 mins by LC-tandem mass spectrometry analysis; format: ADME, organism-based; design: dose 10 mg/kg, route oral; conditions: in vivo; summary of the method: as §3
Mus musculus = assay: Inhibition of c-KIT phosphorylation at Y703 residue in tumor of human GIST5R cells xenografted in nude mouse at 100 mg/kg, po administered as single dose and measured after 2 hrs; format: functional, organism-based
Summary of the method: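 Female nu/nu mice bearing subcutaneous GIST-5R tumors (cells in Matrigel, right flank) given one oral dose of 100 mg/kg in 0.5% methylcellulose/0.4% Tween80. Tumors collected over a 2 h time course. p-c-KIT, p-ERK and p-AKT measured alongside plasma drug levels.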

## O=C(CC(=O)Nc1ccc2c(/C=C/c3ccccn3)n[nH]c2c1)Nc1cccc(F)c1
[1]
  GI50: 44 nM
[2]
  GI50: 8 nM
[3]
  GI50: 26 nM
[4]
  IC50: 45 nM
[5]
  Activity: 0%
[6]
  IC50: > 10000 nM
[7]
  IC50: > 10000 nM
[8]
  inhibition: Active
[9]
  inhibition: Active
[10]
  inhibition: Active
[11]
  inhibition: inactive
[12]
  inhibition: Dose-dependent effect
GISTT1 [13]
  Activity: Dose-dependent effect
GISTT1 [14]
  Activity: Dose-dependent effect
Homo sapiens
  Activity: Dose-dependent effect
GISTT1 [15]
  Activity: Dose-dependent effect
GISTT1 [16]
  Activity: Dose-dependent effect
[17]
  half-life: 10.4 h
[18]
  Vd: 49.3 L/kg
[19]
  clearance: 55 mL/min/kg
[20]
  AUC(0-t): 712 ng·h/mL
[21]
  CL/F: 207 mL/min/kg
[22]
  Cmax: 97.1 ng/mL
Mus musculus
  inhibition: inactive
